A selection: hits, their analogues and other compounds. The true share with any hit is near 2.7%.
MLL AF4-AF9 inh: inhibitors of AF4 peptide binding to AF9, primary screen, biochemical, AlphaScreen, biotin-AF4 peptide, FLAG-AF9, single point; hit rate 0.47% among 350,000; Protein AF-9 (Homo sapiens), P42568; inhibition, % at 10 µM;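 active = every replicate reaching a set inhibition limit, whatever the replicate mean, cut at about 25% in these data; inconclusive = mean inhibition reaches that limit but some replicates miss it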;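 also: 0% = plate neutral control median and 100% = total signal loss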
CaV13 FRET inh: Disruptors of the CACNA1D IQ motif to Ca2+-dependent inactivation inhibitor domain association, primary screening, Förster resonance energy transfer in intact living … | HEK cells, CFP/YFP FRET ICDI-IQ, plate reader, 10 min; percent FRET-ratio fall versus neutral wells | inhibition, % at 12.3 µM | hit rate 0.098% among 340,000;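 active = mean replicate inhibition of at least 30% and at least 1% of replicates passing that level; inconclusive = only one of the two criteria is met; inactive = neither criterion is met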;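 also: 0% = median of the neutral control wells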
DENV2 CPE rescue: inhibitors of DENV2 cytopathic effect, primary screen, cell-based, plate reader, single concentration; DENV2-infected cells, cytopathic effect rescue; hit rate 1.7% among 350,000; AID 651640, 2012; CPE inhibition, % at 9.99 µM; in the data active = CPE inhibition above about 20%, passing the limit was not always enough; inconclusive = no clear call, values can overlap the other calls; tested in BHK-21 cells;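 also: 0% = median of neutral control wells and 100% = median of positive control wells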
SIRT5 inh: SIRT5 desuccinylase inhibitors, primary screen, biochemical, fluorescence imaging, single point, set 5; NAD-dependent protein deacylase sirtuin-5, mitochondrial (Homo sapiens), Q9NXA8; Purified SirT5, succinyl-peptide AMC, trypsin-coupled fluorescence; hit rate 1.1% among 330,000; inhibition, % at 15 µM; in the data active = inhibition above about 15%; inconclusive = no clear call, values can overlap the other calls
Target sequence (Q9NXA8 whole entry, looked up): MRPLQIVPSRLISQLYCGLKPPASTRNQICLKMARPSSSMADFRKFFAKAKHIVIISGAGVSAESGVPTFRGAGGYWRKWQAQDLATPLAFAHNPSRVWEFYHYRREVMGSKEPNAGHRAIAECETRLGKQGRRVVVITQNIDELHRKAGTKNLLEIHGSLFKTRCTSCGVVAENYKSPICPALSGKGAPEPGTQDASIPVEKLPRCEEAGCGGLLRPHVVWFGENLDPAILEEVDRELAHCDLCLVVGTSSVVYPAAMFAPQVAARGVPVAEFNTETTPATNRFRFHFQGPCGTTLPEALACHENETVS
S100A4 MyoIIA: inhibitors of S100A4-myosin IIA peptide binding, primary screen, biochemical, fluorescence polarization, TAMRA-MyoIIA peptide; Protein S100-A4 (Homo sapiens), P26447; inhibition, % at 10.7 µM; hit rate 0.14% among 360,000; AID 652163, 2013;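 active = mean inhibition of at least 70% across replicates, with every replicate also reaching that level; inconclusive = mean inhibition reaches 70% but some replicates fall short; inactive = mean inhibition below 70%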
Target sequence (P26447 whole entry, looked up): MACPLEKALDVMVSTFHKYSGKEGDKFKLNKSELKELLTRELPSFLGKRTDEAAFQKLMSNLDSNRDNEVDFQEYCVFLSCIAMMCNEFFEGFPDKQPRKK
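System – human S100A4 monomer protein, biochemical binding assay · Buffer or medium – Calcium-containing HEPES buffer, pH 7.2 · Timing – 5 min between mix addition and reading · Also added – TAMRA-labelled myosin IIA heavy-chain peptide probe, 5 nM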
Alpha interfer: AlphaScreen signal interference counter-screen, dose response, artefact control, biochemical, cherry-picked samples, luminescence; hit rate 45% among 530; shares compounds with MLL AF4-AF9 inh; AID 720494, 2013; AC50, µM (doses to about 12 µM), for inactives: at the top dose activity change, negative = inhibition; cut-off not given, nearly all actives have AC50 up to about 14 µM
Active calls of the source: *; ? = inconclusive; nt = no result given; ! = not confirmed by another sample.

SMILES	MLL AF4-AF9 inh	CaV13 FRET inh	DENV2 CPE rescue	SIRT5 inh	S100A4 MyoIIA	Alpha interfer
Cc1ccc2nc(-c3ccc(NC(=S)NC4CC(C)(C)NC(C)(C)C4)cc3)sc2c1	45*	-8	-1	-14	-27	-22%
CCOc1ccc(-c2csc3nc[nH]c(=O)c23)cc1	-2	-4	7	-4	-1	nt
O=C(Nc1ccc(N2CCCC2)c(Cl)c1)c1ccc([N+](=O)[O-])o1	49*	-5	1	0	-10	13µM*
COCC(=O)N(C)C[C@@H]1Oc2ncc(-c3ccc(F)cc3)cc2C(=O)N([C@H](C)CO)C[C@@H]1C	-1	nt	11	0	0	nt
COc1ccc2nc3ccccc3nc2c1N	?	-4	1	-1	-15	12µM*
Cc1ccc(S(=O)(=O)NC(=O)Nc2ccc(N(C)C)cc2)cc1	35*	-4	-14	-3	11	-28%
CC1CCN(C2=C(NS(=O)(=O)c3ccc(Br)cc3)C(=O)c3ccccc3C2=O)CC1	50*	-15	-1	0	-3	-36%
Fc1ccc(C(c2ccc(F)cc2)N2CCN(C/C=C/c3ccccc3)CC2)cc1	34*!	-5	1	1	0	11%
COc1ccc(S(=O)(=O)N(C)C[C@@H]2Oc3ccc(NC(=O)CCN4CCOCC4)cc3C(=O)N([C@@H](C)CO)C[C@@H]2C)cc1	-3	nt	18	0	-3	nt
CCOC(=O)C1CCN(C2=C(NS(=O)(=O)c3ccc(Cl)cc3)C(=O)c3ccccc3C2=O)CC1	30*	-6	4	1	?	1%
C#CCOCCOCCOCCNc1nc(N2CCN(C(=O)[C@H](CCCCN)n3cc(CN)nn3)CC2)nc(N2CCN(C(=O)[C@H](CCCN=C(N)N)n3cc(C(N)[C@H](C)CC)nn3)CC2)n1 (some centres not stated)	45*	-5	-7	nt	-6	-10%
Cc1oc(-c2cccc3ccccc23)nc1CN1CCN(c2ncnc3ccccc23)CC1	22	-1	6	2	2	-10%
C[C@H](CO)N1C[C@H](C)[C@@H](CN(C)S(=O)(=O)c2ccc(F)cc2)Oc2c(NC(=O)C3CCCCC3)cccc2C1=O	0	nt	-1	0	6	nt
N=C(N)c1ccc(/C=C/c2ccc(C(=N)N)cc2O)cc1	61*	-14	-6	-3	-14	-29%
CCc1cccc(NC(=O)CCCCCC2NC(=O)NC2C)c1 (configuration not stated)	95*	-1	nt	-2	-2	0.29µM*
C[C@@H](NC(=O)[C@@H]1[C@@H](CO)[C@@H]2Cn3c(cccc3=O)[C@H]1N2Cc1ccccc1)c1ccccc1	-1	nt	-2	7	-6	nt
C(=C1c2ccccc2-c2ccccc21)c1ccccn1	19	-5	2	-1	-59	-31%
C/C(=N/Nc1ncc(Br)cn1)c1ccc(Br)cc1	4	6	-3	-1	-1	nt
CC(C)NC(=O)N(C)C[C@H]1Oc2ccc(NC(=O)c3ccncc3)cc2CC(=O)N([C@@H](C)CO)C[C@H]1C	-2	nt	7	-3	11	nt
CCOC(=O)C1CCN(C(C(=O)NC2CCCCC2)c2ccc(OC)cc2)CC1 (configuration not stated)	nt	-5	nt	nt	nt	nt
CN(C)CCCN(C(=O)CCc1ccccc1)c1nc2ccc(F)cc2s1	nt	-6	nt	nt	nt	nt
C[C@@H]1CCCCO[C@@H](CN(C)C(=O)NC2CCCCC2)[C@H](C)CN([C@H](C)CO)C(=O)c2cc(NC(=O)Nc3ccc(F)cc3)ccc2O1	-1	nt	-5	-1	-2	nt
C#CCOCCOCCOCCNc1nc(N2CCN(C(=O)C([C@@H](C)O)n3cc([C@@H](N)CCCCN)nn3)CC2)nc(N2CCN(C(=O)C([C@@H](C)O)n3cc([C@@H](N)CCCCN)nn3)CC2)n1 (some centres not stated)	39*	-5	nt	-2	16	17%
C#CCOCCOCCOCCNc1nc(N2CCN(C(=O)[C@H](CCCCN)n3cc([C@@H](N)C(C)CC)nn3)CC2)nc(N2CCN(C(=O)[C@H](CCCCN)n3cc([C@@H](N)CC(C)C)nn3)CC2)n1 (some centres not stated)	56*	7	19	nt	-4	-3%
S=C(NN=C(c1ccccc1)c1ccccn1)N(Cc1ccccn1)Cc1ccccn1	53*	-6	1	-3	-12	8µM*
SMILES	MLL AF4-AF9 inh	CaV13 FRET inh	DENV2 CPE rescue	SIRT5 inh	S100A4 MyoIIA	Alpha interfer
O=C(C[C@@H]1C[C@@H]2c3cc(NC(=O)CC4CC4)ccc3O[C@@H]2[C@@H](CO)O1)NCc1ccc(-c2ccccc2)cc1	-1	nt	10	5	3	nt
CC1NC(=O)NC1CCCCCC(=O)Nc1ccc(F)c(Cl)c1 (configuration not stated)	93*	7	2	-3	-13	0.6µM*
COCCCNCC(O)COc1cccc2[nH]c(C)cc12 (configuration not stated)	52*	-6	-5	-1	-1	-22%
CC(C)(O)c1[nH]c2ccc(C(F)(F)F)cc2c1C(C)(C)O	-7	-8	-9	nt	-6	nt
CN1CCN(c2ccc(S(=O)(=O)N3CCCCC3)cc2NC(=O)/C=C/c2ccc(Cl)c([N+](=O)[O-])c2)CC1	?	-15	-2	6	-3	2%
CCCC(=O)N1CC2(CCN(Cc3cccnc3)CC2)c2c([nH]c3cc(OC)ccc23)[C@@H]1CO	6	nt	4	nt	nt	nt
CC(C)NC(=O)N(C)C[C@H]1OCCCC[C@@H](C)Oc2ccc(NC(=O)Nc3ccc4c(c3)OCO4)cc2C(=O)N([C@@H](C)CO)C[C@H]1C	5	nt	-3	-4	-11	nt
O=C(N/N=C/c1sc(N2CCCCC2)nc1-c1cccs1)C1CC1	23	-16	-2	-1	-8	-20%
CN(C)CC/C=C1\c2ccc(F)cc2Sc2cc(F)c(Cl)cc21	46*	-4	-13	0	13	-42%
O=[N+]([O-])c1ccccc1/C=C/C=N/N1CCCCC1	26*	-5	4	1	-6	13µM*
CCN(Cc1ccccc1)c1ccc(/C=N/N=C(N)N)cc1	53*	-2	1	-4	2	10µM*

Screens: PubChem BioAssay, Broad Institute
